Where “and” joins values, the source holds several entries; their conditions need not be identical. Equal entries are not always repeated.
System: U2OS
Test: Multiplex assay against U2OS
Type: toxicity, cell-based
Settings: human
Summary of the method: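 Imaging took place on a CQ1 microscope at 37°C and 5% CO2 once compound had been added to live cells stained at seeding with Hoechst33342, BioTracker Green Microtubule Cytoskeleton Dye, MitoTracker Red and Annexin V Alexa Fluor 680. CellPathfinder machine-learning gating classed cells as Hoechst high-intensity objects or normal cells, classed normal cells as having healthy, pyknosed or fragmented nuclei, and classed pyknosed cells as mitotic or apoptotic. Tubulin, mitochondrial-mass and membrane-permeability phenotypes are per cents of the healthy-nucleus cells.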

[1] = 12 h, 1 µM, compound concentration 1 uM
[2] = 12 h, 10 µM, compound concentration 10 uM
[3] = 24 h, 1 µM, compound concentration 1 uM
[4] = 24 h, 10 µM, compound concentration 10 uM
[5] = 48 h, 1 µM, compound concentration 1 uM
[6] = 48 h, 10 µM, compound concentration 10 uM

For `CC(C)(C)c1ccc(S(=O)(=O)Nc2ccc(Cl)cc2C(=O)c2cc[n+]([O-])cc2)cc1` [VERCIRNON], the “Population Apoptotic (%)” value [1] was 77% and 100%, the “Population Fragmented Nuclei (%)” value [1] was 28% and 15% and the “Population Healthy Nuclei (%)” value [1] was 61% and 79%. The “Population Hoechst High Intensity Objects (%)” value [1] was 1% and 0%, the “Population Membrane Permeable-Phenotype (%)” value [1] was 8% and the “Population Mitochondria Different-Phenotype (%)” value [1] was 5% and 4%. The “Population Mitotic Cells (%)” value [1] was 22% and 0%, the “Population Normal (%)” value [1] was 98% and 99% and the “Population Pyknosed Nuclei (%)” value [1] was 10% and 5%. The “Population Tubulin-Different-Phenotype (%)” value [1] was 4% and 3%, the “Total Cell Count” value [1] was 307 and 156 and the “Population Apoptotic (%)” value [2] was 77% and 50%. For the same compound, the “Population Fragmented Nuclei (%)” value [2] was 24% and 21%, the “Population Healthy Nuclei (%)” value [2] was 68% and 77% and the “Population Hoechst High Intensity Objects (%)” value [2] was 1% and 0%. For the same compound, the “Population Mitochondria Different-Phenotype (%)” value [2] was 2%, the “Population Mitotic Cells (%)” value [2] was 22% and 50% and the “Population Normal (%)” value [2] was 98% and 99%. For the same compound, the “Population Pyknosed Nuclei (%)” value [2] was 6% and 1%, the “Total Cell Count” value [2] was 266 and 123 and the “Population Apoptotic (%)” value [3] was 89% and 92%. For the same compound, the “Population Fragmented Nuclei (%)” value [3] was 25% and 18%, the “Population Healthy Nuclei (%)” value [3] was 67% and 74% and the “Population Hoechst High Intensity Objects (%)” value [3] was 1% and 0%. For the same compound, the “Population Membrane Permeable-Phenotype (%)” value [3] was 8% and 2%, the “Population Mitochondria Different-Phenotype (%)” value [3] was 5% and 4% and the “Population Mitotic Cells (%)” value [3] was 10% and 7%. For the same compound, the “Population Normal (%)” value [3] was 98% and 99%, the “Population Pyknosed Nuclei (%)” value [3] was 7% and the “Population Tubulin-Different-Phenotype (%)” value [3] was 4% and 2%. For the same compound, the “Total Cell Count” value [3] was 357 and 183, the “Population Apoptotic (%)” value [4] was 76% and 71% and the “Population Fragmented Nuclei (%)” value [4] was 21% and 22%. For the same compound, the “Population Healthy Nuclei (%)” value [4] was 72%, the “Population Hoechst High Intensity Objects (%)” value [4] was 2% and 1% and the “Population Mitochondria Different-Phenotype (%)” value [4] was 1%. The “Population Mitotic Cells (%)” value [4] was 23% and 28%, the “Population Normal (%)” value [4] was 97% and 98% and the “Population Pyknosed Nuclei (%)” value [4] was 5% and 4%. For the same compound, the “Total Cell Count” value [4] was 297 and 160, the “Population Apoptotic (%)” value [5] was 82% and 84% and the “Population Fragmented Nuclei (%)” value [5] was 19% and 15%. The “Population Healthy Nuclei (%)” value [5] was 73% and 75%, the “Population Hoechst High Intensity Objects (%)” value [5] was 3% and 4% and the “Population Membrane Permeable-Phenotype (%)” value [5] was 5% and 7%. For the same compound, the “Population Mitochondria Different-Phenotype (%)” value [5] was 3% and 2%, the “Population Mitotic Cells (%)” value [5] was 17% and 15% and the “Population Normal (%)” value [5] was 96% and 95%. The “Population Pyknosed Nuclei (%)” value [5] was 6% and 9%, the “Population Tubulin-Different-Phenotype (%)” value [5] was 4% and 2% and the “Total Cell Count” value [5] was 515 and 296. For the same compound, the “Population Apoptotic (%)” value [6] was 79% and 77%, the “Population Fragmented Nuclei (%)” value [6] was 18% and 26% and the “Population Healthy Nuclei (%)” value [6] was 75% and 65%. For the same compound, the “Population Hoechst High Intensity Objects (%)” value [6] was 1% and 2%, the “Population Membrane Permeable-Phenotype (%)” value [6] was 2% and 8% and the “Population Mitochondria Different-Phenotype (%)” value [6] was 1% and 5%. For the same compound, the “Population Mitotic Cells (%)” value [6] was 20% and 22%, the “Population Normal (%)” value [6] was 98% and 97% and the “Population Pyknosed Nuclei (%)” value [6] was 5% and 8%. For the same compound, the “Population Tubulin-Different-Phenotype (%)” value [6] was 1% and 11% and the “Total Cell Count” value [6] was 414 and 215.

From ChEMBL document CHEMBL5724801, “EUbOPEN Chemogenomics Library - Multiplex” (2024)
